Reference: publication PMC5319884 (Biochemistry, 2017)
“Also recorded” adds a separate entry of the source. Read-outs that look alike come from different tables or passages of the source.

Assays:
Format in all cases: biochemical
hGOAT [1] = target: T1, hGOAT (Homo sapiens, UniProt Q96T53); test: in vitro hGOAT octanoylation activity assay
T1 sequence (Q96T53 1-435): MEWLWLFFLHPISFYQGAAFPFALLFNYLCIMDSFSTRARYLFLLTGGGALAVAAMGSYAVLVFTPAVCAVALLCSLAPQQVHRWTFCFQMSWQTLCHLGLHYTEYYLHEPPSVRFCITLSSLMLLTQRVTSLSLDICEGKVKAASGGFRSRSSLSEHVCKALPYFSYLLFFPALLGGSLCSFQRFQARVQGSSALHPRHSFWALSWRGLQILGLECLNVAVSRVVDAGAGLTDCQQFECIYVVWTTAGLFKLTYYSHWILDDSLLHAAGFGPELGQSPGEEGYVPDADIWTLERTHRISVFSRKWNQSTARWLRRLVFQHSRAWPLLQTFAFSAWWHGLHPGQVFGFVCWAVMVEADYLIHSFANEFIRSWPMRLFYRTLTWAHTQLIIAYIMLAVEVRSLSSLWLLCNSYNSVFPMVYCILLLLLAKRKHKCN
Outline: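 hGOAT was expressed in Sf9 cell membrane fractions, homogenized by needle, and ~100 μg membrane protein was preincubated 30 min at room temperature with 1 μM MAFP and test compound or vehicle (DMSO or ethanol) in 50 mM HEPES pH 7.0. Reactions were started with 500 μM octanoyl-CoA and 1.5 μM acrylodan-labeled peptide, run 3 h at room temperature in the dark, acid/isopropanol-stopped, TCA-clarified and analysed by reverse-phase HPLC. Percent activity was taken as octanoylated/total peptide fluorescence relative to vehicle, from three independent determinations.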

mGOAT = target: T2, mGOAT (Mus musculus, UniProt P0C7A3); test: in vitro mGOAT octanoylation activity assay; details: side-by-side assay, mGOAT IC50 higher than hGOAT
T2 sequence (P0C7A3 1-435): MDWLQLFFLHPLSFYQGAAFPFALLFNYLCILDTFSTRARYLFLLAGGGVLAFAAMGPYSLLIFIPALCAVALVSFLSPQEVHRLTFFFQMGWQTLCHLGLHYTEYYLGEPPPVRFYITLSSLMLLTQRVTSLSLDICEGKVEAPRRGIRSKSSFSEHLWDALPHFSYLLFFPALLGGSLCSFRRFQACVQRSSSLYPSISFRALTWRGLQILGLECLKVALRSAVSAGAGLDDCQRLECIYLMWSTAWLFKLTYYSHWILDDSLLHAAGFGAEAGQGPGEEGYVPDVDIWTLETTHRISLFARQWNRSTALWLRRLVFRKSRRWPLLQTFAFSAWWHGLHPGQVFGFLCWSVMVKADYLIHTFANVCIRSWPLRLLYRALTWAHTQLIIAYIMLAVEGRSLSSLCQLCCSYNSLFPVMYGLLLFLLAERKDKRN
Outline: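 mGOAT and hGOAT were expressed in Sf9 insect-cell membrane fractions, which were thawed on ice and homogenised through an 18-gauge needle. About 100 μg membrane protein was preincubated 30 min at room temperature with 1 μM MAFP plus inhibitor or vehicle (DMSO or ethanol) in 50 mM HEPES pH 7.0.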

hGOAT [2] = target: T1, hGOAT; test: inhibitor time dependence with hGOAT; details: preincubation 5-60 min, 10 min reaction, 30 μM CDDO-EA
Outline: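 hGOAT Sf9 membranes (~100 μg protein) were first preincubated 30 min at RT with 1 μM MAFP in 50 mM HEPES pH 7.0. Inhibitor or vehicle was then added for 5, 10, 30 or 60 min before starting with 500 μM octanoyl CoA and 1.5 μM GSSFLC-acrylodan. The reaction ran only 10 min at RT in the dark, then was stopped and analysed by RP-HPLC. % activity versus vehicle and IC50 were derived per preincubation time; minimum of three measurements.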

hGOAT [3] = target: T1, hGOAT; test: inhibitor reversibility; details: pretreatment at 3 x IC50, 10-fold dilution
Outline: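 Undiluted homogenised Sf9 membrane containing hGOAT (~7 μg/μL protein) was preincubated 30 min at RT with 10 μM MAFP and inhibitor or vehicle (DMSO or ethanol). It was then diluted 10-fold into 50 mM HEPES pH 7.0 with 500 μM octanoyl CoA, 1.5 μM GSSFLC-acrylodan, and either vehicle or inhibitor at the same final level as in preincubation. Reactions ran 3 h at RT in the dark, followed by RP-HPLC quantitation of octanoylated peptide.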

| Compound | inhibition of hGOAT activity (hGOAT [1]; at concentrations up to 100 μM) | inhibition of hGOAT activity (hGOAT [1]) | reversibility of hGOAT inhibition (hGOAT [3]) | other results |
| --- | --- | --- | --- | --- |
| C[C@H]1[C@H](C)CC[C@]2(C(=O)O)CC[C@]3(C)C(=CC[C@@H]4[C@@]5(C)CC[C@H](O)C(C)(C)[C@@H]5CC[C@]43C)[C@H]12 [Compound 6, ursolic acid] | negligible inhibition | – | – | – |
| CC1(C)CC[C@]2(C(=O)O)CC[C@]3(C)[C@H](C(=O)C=C4[C@@]5(C)C=C(C#N)C(=O)C(C)(C)[C@@H]5CC[C@]43C)[C@@H]2C1 [Compound 5] | – | lack of inhibition | – | – |
| COC(=O)[C@]12CCC(C)(C)C[C@H]1[C@H]1C(=O)C=C3[C@@]4(C)C=C(C#N)C(=O)C(C)(C)[C@@H]4CC[C@@]3(C)[C@]1(C)CC2 [Compound 2, methyl 2-cyano-3,12-dioxooleana-1,9(11)dien-28-oate] | – | exhibits inhibitory activity against hGOAT; also recorded: most potent inhibition of hGOAT | – | – |
| CC1(C)CC[C@]2(C)CC=C3[C@]4(C)CC[C@H]5C(C)(C)[C@@H](O)CC[C@]5(C)[C@H]4CC[C@@]3(C)[C@@H]2C1 [Compound 8, taraxerol] | fails to inhibit | – | – | – |
| CCNC(=O)[C@]12CCC(C)(C)C[C@H]1[C@H]1C(=O)C=C3[C@@]4(C)C=C(C#N)C(=O)C(C)(C)[C@@H]4CC[C@@]3(C)[C@]1(C)CC2 [Compound 3] | – | most potent inhibition of hGOAT | reversible hGOAT inhibition | IC50 against mGOAT relative to hGOAT (mGOAT): ~ 8 fold; time dependence of hGOAT inhibition (hGOAT [2]): time-dependent inhibition |
| CC1(C)CC[C@]2(C(=O)O)CC[C@]3(C)C(=CC[C@@H]4[C@@]5(C)CC[C@H](O)C(C)(C)[C@@H]5CC[C@]43C)[C@@H]2C1 [Compound 7, oleanic acid] | negligible inhibition | – | – | – |
| C[C@]12CC[C@@H]3c4ccc(O)cc4CC[C@H]3[C@@H]1CCC2=O [Compound 15, estrone] | – | lack of hGOAT inhibition | – | – |
| CCN1C(=O)C=CC1=O [NEM, N-ethylmaleimide] | – | efficiently inhibits hGOAT | irreversible hGOAT inhibition | – |
| [Dap^3]octanoyl-ghrelin (1-5)-NH2 | – | – | reversible inhibition | – |
| O=C1C=CCCC1 [Compound 18, cyclohexenone] | – | – | – | inhibition of hGOAT activity (hGOAT [1]; at concentrations up to 1 mM): does not inhibit hGOAT activity |
